For data set [1], the species on record is Canis familiaris. The data set can be described thus: Maximum percent change in functional refractory period(FRP) of compound (30 uM) was tested on Canine ventricular muscle fibre. Also on record: species or system Canis lupus familiaris, Muscle tissue. The method, boiled down:
(§1)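 Canine right ventricular papillary muscle strips were superfused at 36 ± 0.5 °C with saline gassed with 95% O2/5% CO2. Diastolic threshold was found with 2-ms stimuli at 4000 ms cycle length, then pacing at 4× threshold for 60 min equilibration. FRP was measured at 1000 ms cycle length by S1-S2 premature stimulus after every tenth S1. Conduction time came from a bipolar electrogram. Various compound concentrations were tested, one compound per strip, with vehicle controls. Percent change from control was taken at 10 µM, or the maximum change with its concentration; for N ≥ 3, mean with range.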

For data set [2], the species on record is Canis familiaris. The data set can be described thus: Maximum Percent change from control in the rate of rise of phase 0 of the action potential at 100 uM concentration on Canine Purkinje fibers. It is filed as […], Canis lupus familiaris, Purkinje fiber. To be noted: dog, in vitro. The essentials:
(§2)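 Isolated canine Purkinje fibers were superfused with physiological saline gassed with 95% O2/5% CO2 (pH 7.35–7.40) at 36 ± 0.5 °C. Paced at 1.0 Hz with 2-ms pulses at twice diastolic threshold. After up to 1 h stabilization, compounds were tested over 10^-8 to 10^-3 M, 30 min per concentration, one compound per fiber, with vehicle controls. Intracellular microelectrodes (3 M KCl) recorded Vmax and APD95; maximum percent change from control is reported with its concentration.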

The species entered for data set [3] is Canis familiaris. Put plainly: Percent change in repolarization at 10 Purkinje fibers. The class given is functional, Canis lupus familiaris, Purkinje fiber. The essentials: (§3)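 Canine Purkinje fibers were held in oxygenated (95% O2–5% CO2) physiological saline, pH 7.35–7.40, at 36 ± 0.5 °C and paced at 1.0 Hz with 2-ms pulses at twice diastolic threshold. Intracellular microelectrodes (3 M KCl) recorded Vmax and APD95 simultaneously. After up to 1 h of stabilization, compounds were tested from 10^-8 to 10^-3 M with 30 min per concentration. One compound per fiber, with vehicle controls. For N ≥ 3, values are the mean with the range.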

The species named for data set [4] is Canis familiaris. The data set can be described thus: Maximum percent change in conduction time (CT) at 10 uM concentration tested on Canine ventricular muscle fibre. The class given is functional, Canis lupus familiaris, Muscle tissue. The essentials:
as §1

Data set [5] is filed under the species Canis familiaris. Put plainly: Percent change from control in the functional refractory period (FRP) at 10 uM conc. on Canine ventricular muscle fibre. Also on record: species or system Canis lupus familiaris, Muscle tissue. The method, boiled down:
as §1

The species named for data set [6] is Canis familiaris. The data set can be described thus: Percent change from control in conduction time (CT) at 10 uM concentration tested on Canine ventricular muscle fibre.; M is minimal(<10% change in CT). It is filed as functional. As to conditions: Canis lupus familiaris, Muscle tissue. The method, boiled down:
as §1

The species named for data set [7] is Cavia porcellus. The data set can be described thus: Concentration of compound which gives a 20% decrease in contractile force was tested on papillary muscle of guinea pig, activity was expressed as EC-20. The class given is functional. As to conditions: Muscle tissue. The method, boiled down:
(§4)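 Contractile force measured in an isolated cardiac muscle preparation. Value is the concentration giving a 20% decrease in force of contraction. NR marks that this decrease was not reached. Values come from individual experiments; for N ≥ 3, the mean is given with the range.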

Data set [8] is filed under the species Canis familiaris. The data set can be described thus: Maximum percent change in repolarization at 100 uM concentration on Canine Purkinje fibers. It is filed as functional, Canis lupus familiaris, Purkinje fiber. The method, boiled down:
as §2

For data set [9], the species on record is Canis familiaris. The data set can be described thus: Percent change from control in the rate of rise of phase 0 of the action potential at 10 uM concentration on Canine Purkinje fibers. To be noted: dog. Also noted: species or system Canis lupus familiaris, Purkinje fiber.
The species named for data set [10] is Canis familiaris. The data set can be described thus: Maximum percent change in conduction time (CT) at 1 uM concentration tested on Canine ventricular muscle fibre. It is filed as functional, Canis lupus familiaris, Muscle tissue. The method, boiled down:
as §1

The species named for data set [11] is Canis familiaris. Put plainly: Maximum percent change in repolarization at 0.1 uM concentration on Canine Purkinje fibers. It is filed as functional, Canis lupus familiaris, Purkinje fiber. The method, boiled down:
as §2

The species entered for data set [12] is Canis familiaris. The data set can be described thus: Maximum percent change in functional refractory period (FRP) at 100 uM on Canine ventricular muscle fibre. Also noted: species or system Canis lupus familiaris, Muscle tissue. The essentials: as §1
The species named for data set [13] is Cavia porcellus. The data set can be described thus: Concentration of compound which gives a 20% decrease in contractile force was tested on papillary muscle of guinea pig, activity was expressed as EC-20; N.R. is not reached. The class given is functional. To be noted: Muscle tissue. The method, boiled down: as §4
The species entered for data set [14] is Canis familiaris. Put plainly: Maximum percent change in conduction time (CT) at 100 uM concentration tested on Canine ventricular muscle fibre. It is filed as functional, Canis lupus familiaris, Muscle tissue. The method, boiled down:
as §1

The species entered for data set [15] is Canis familiaris. The data set can be described thus: Percent change from control in conduction time (CT) at 10 uM concentration tested on Canine ventricular muscle fibre. The class given is functional, Canis lupus familiaris, Muscle tissue. The method, boiled down: as §1
Data set [16] is filed under the species Canis familiaris. Put plainly: Percent change in repolarization at 10 Purkinje fibers.; value ranges from 1-4. The class given is functional, Canis lupus familiaris, Purkinje fiber. The method, boiled down: as §3
For data set [17], the species on record is Canis familiaris. The data set can be described thus: Maximum percent change in repolarization at 10 uM concentration on Canine Purkinje fibers. The class given is functional, Canis lupus familiaris, Purkinje fiber. The essentials: as §2
The species entered for data set [18] is Canis familiaris. Put plainly: Maximum Percent change from control in the rate of rise of phase 0 of the action potential at 1 uM concentration on Canine Purkinje fibers. Also on record: species or system Canis lupus familiaris, Purkinje fiber. The method, boiled down: as §2
For data set [19], the species on record is Canis familiaris. Put plainly: Maximum Percent change from control in the rate of rise of phase 0 of the action potential at 30 uM concentration on Canine Purkinje fibers. Also on record: species or system Canis lupus familiaris, Purkinje fiber. To be noted: dog, in vitro. The essentials:
as §2

Data set [20] is filed under the species Canis familiaris. Put plainly: Maximum percent change in repolarization at 30 uM concentration on Canine Purkinje fibers. The class given is functional, Canis lupus familiaris, Purkinje fiber. The essentials: as §2
Data set [21] is filed under the species Canis familiaris. Put plainly: Percent change in conduction time (CT) at 10 uM concentration tested on Canine ventricular muscle fibre; value ranges from -14-6. The class given is functional, Canis lupus familiaris, Muscle tissue.
For data set [22], the species on record is Canis familiaris. Put plainly: Percent change in repolarization at 10 Purkinje fibers.; value ranges from -5 - 5. It is filed as functional, Canis lupus familiaris, Purkinje fiber. The method, boiled down:
as §3

The species entered for data set [23] is Canis familiaris. Put plainly: Percent change from control in the rate of rise of phase 0 of the action potential at 10 uM concentration on Canine Purkinje fibers.; value ranges from -13 - -2. It is filed as […], organism-based, Canis lupus familiaris, Purkinje fiber. To be noted: dog, in vitro.
Data set [24] is filed under the species Canis familiaris. Put plainly: Maximum percent change in functional refractory period (FRP) at 100 uM on Canine ventricular muscle fibre.; value ranges from 5-18. Also on record: species or system Canis lupus familiaris, Muscle tissue. The method, boiled down: as §1
Data set [25] is filed under the species Cavia porcellus. Put plainly: Concentration of compound ( ) which gives a 20% decrease in contractile force was tested on papillary muscle of guinea pig, activity was expressed as EC-20. It is filed as functional. As to conditions: Muscle tissue. The essentials:
as §4

For data set [26], the species on record is Canis familiaris. The data set can be described thus: Percent change from control in the functional refractory period (FRP) at 10 uM conc. on Canine ventricular muscle fibre.; value ranges from -5-3. Also noted: species or system Canis lupus familiaris, Muscle tissue. The method, boiled down: as §1
The species named for data set [27] is Canis familiaris. Put plainly: Maximum Percent change from control in the rate of rise of phase 0 of the action potential at 100 uM concentration on Canine Purkinje fibers. To be noted: dog, in vitro.
For data set [28], the species on record is Canis familiaris. Put plainly: Maximum percent change in functional refractory period (FRP) at 1 uM on Canine ventricular muscle fibre. Also on record: species or system Canis lupus familiaris, Muscle tissue. The essentials:
as §1

Data set [29] is filed under the species Canis familiaris. The data set can be described thus: Percent change in repolarization at 10 Purkinje fibers.; value ranges from 5-16. It is filed as functional, Canis lupus familiaris, Purkinje fiber. The essentials: as §3
Data set [30] is filed under the species Canis familiaris. The data set can be described thus: Percent change from control in conduction time (CT) at uM concentration tested on Canine ventricular muscle fibre.; M is minimal(<10% change in CT). The class given is functional. To be noted: Canis lupus familiaris; Muscle tissue. The essentials: as §1
For data set [31], the species on record is Cavia porcellus. The data set can be described thus: Concentration of compound which gives a 20% decrease in contractile force was tested from individual experiments on papillary muscle of guinea pig, activity was expressed as EC-20. The class given is functional. To be noted: Muscle tissue. The essentials: as §4
The species named for data set [32] is Canis familiaris. The data set can be described thus: Maximum Percent change from control in the rate of rise of phase 0 of the action potential at 10 uM concentration on Canine Purkinje fibers. The class given is functional, Canis lupus familiaris, Purkinje fiber. To be noted: dog, in vitro. The method, boiled down:
as §2

Activity calls are given as the source filed them.

Usually EC20 stands for the point of the concentration-response curve where the effect stands at 20%.

Take `CCN(CC)CCNC(=O)c1c(C)[nH]c(C)c1C`: the values for the FRP in the data set listed under Canis familiaris [1] and in the data set listed under Canis familiaris [5] were 6% and 1%, respectively. Also, the figures for the Vmax in the data set filed under Canis familiaris [2] and in the data set filed under Canis familiaris [9] (in vivo) were -45% and -18%, respectively. For the same compound, the APD95 is 2% in the data set listed under Canis familiaris [3] and -5% in the data set listed under Canis familiaris [8]. Besides, the CT in the data set filed under Canis familiaris [4] is given as -8%; in the data set filed under Canis familiaris [6] it was “Minimal”. Also, in the data set filed under Cavia porcellus [7], the EC20 came out at 30 µM.

In the case of `CCN(CC)CCNC(=O)c1c(O)cc(C)nc1C`, the CT in the data set filed under Canis familiaris [10] is given as -5%; in the data set listed under Canis familiaris [14] it was -16%; in the data set filed under Canis familiaris [15], -5%. In addition, the Vmax in the data set filed under Canis familiaris [2] is on record as -7%; in the data set listed under Canis familiaris [18] it was -5%; in the data set filed under Canis familiaris [19], -12%; in the data set listed under Canis familiaris [9] (in vitro), 0.3%. In addition, the APD95 was 5% in the data set filed under Canis familiaris [11], 3% in the data set filed under Canis familiaris [16], 4% in the data set listed under Canis familiaris [17] and 4% in the data set listed under Canis familiaris [8]. Also, the figures for the FRP in the data set filed under Canis familiaris [12] and in the data set filed under Canis familiaris [5] were 26% and 21%, respectively. Also, the EC20 result in the data set filed under Cavia porcellus [13] was “Not reached”.

With `CCN(CC)CCNC(=O)c1cc2cccc(O)c2[nH]1`, the APD95 is given as -9% in the data set filed under Canis familiaris [20], 0.7% in the data set filed under Canis familiaris [22], 5% in the data set filed under Canis familiaris [17] and -28% in the data set filed under Canis familiaris [8]. Further, the CT in the data set listed under Canis familiaris [10] is given as -3%; in the data set filed under Canis familiaris [21], -3.3%; in the data set listed under Canis familiaris [14] it was 16%; in the data set filed under Canis familiaris [4] it was -14%. In addition, the Vmax in the data set filed under Canis familiaris [2] is on record as -35%; in the data set listed under Canis familiaris [23], -7%; in the data set listed under Canis familiaris [19], -19%. The FRP in the data set listed under Canis familiaris [24] is 10%; in the data set filed under Canis familiaris [26], -1%. The EC20 in the data set filed under Cavia porcellus [25] worked out at 30 µM.

Regarding `CCN(CC)CCNC(=O)c1cc(Cl)c(N)cc1OC` [METOCLOPRAMIDE], the values for the FRP in the data set listed under Canis familiaris [12] and in the data set filed under Canis familiaris [5] were 33% and 17%, respectively. Further, in the data set filed under Canis familiaris [14], the CT stood at 17%. For the same compound, the APD95 in the data set filed under Canis familiaris [3] was 1%; in the data set listed under Canis familiaris [8], -17%. Also, the Vmax in the data set filed under Canis familiaris [27] was -25%; in the data set listed under Canis familiaris [9] (in vitro), -3%. Further, in the data set listed under Canis familiaris [6], the CT result was “inactive”. Also, in the data set filed under Cavia porcellus [7], it took 10 µM to reach the 20% level (EC20).

In the case of `CCN(CC)CCCNC(=O)c1cc2ccccc2[nH]1`, the FRP in the data set filed under Canis familiaris [28] and in the data set filed under Canis familiaris [5] was 5% each time. In addition, the CT in the data set filed under Canis familiaris [14] is listed as -11%; in the data set listed under Canis familiaris [30], “Minimal”. In addition, the figures for the APD95 in the data set filed under Canis familiaris [29], in the data set listed under Canis familiaris [17] and in the data set filed under Canis familiaris [8] were 9.6%, 16% and -14%, respectively. In the data set listed under Cavia porcellus [31], this compound returned an EC20 of 26 µM. The Vmax in the data set listed under Canis familiaris [32] is listed as -13%; in the data set listed under Canis familiaris [19], -13%; in the data set listed under Canis familiaris [9] (in vitro), -7%.

For the origin of these results see ChEMBL document CHEMBL1124429, “Heterocyclic analogues of benzamide antiarrhythmic agents” (J Med Chem, 1989).
